Only a selection was taken, and hits are over-represented in it overall.
T cruzi intra – inhibitors of intracellular Trypanosoma cruzi. AID 651903. activity score (inhibition), % at 5.01 µM. intracellular Trypanosoma cruzi in host cells, plate reader. hit rate 4.9% among 22,000; in the data active = activity score above about 55%;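 note: parasites and compound incubated about four days before reading; 0% = median of neutral control wells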
A1 apoptosis 2 – blocks A1, raising caspase activity; caspase activation, % (no concentration beside the values); AID 2465; MEF A1-2A-BIM cells, caspase-Glo luminescence, 3 h; percent of clofoctol response, DMSO zero; 24,000 tested, under 10 active; in the data active = caspase activation above about 5.9%
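Test system – A1-2A-BIM-expressing MEF cells · Input – 2500 cells/well · Medium – RPMI-1640 growth medium with 10% FBS · Compound dosing – 50 nL pinned compound · Timing – 3 h compound exposure at 37 °C · Technique – Caspase-Glo luminescence (DEVD substrate) · Evaluation – Caspase-3/7 activity from luminescence increase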
INS-1E ATP HTS – rescue of cytokine-induced death in INS-1E beta cells; AID 488910; hit rate 0.1% among 20,000; protection from cytokine-induced ATP loss, % at 10 µM; INS-1E cytokine-induced death, ATP luminescence, 48 h; normalised: neutral wells 0, positive control 100;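 active = mean replicate protection from cytokine-induced ATP loss at least 50% and at least 75% of replicates each reaching 50%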
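Test system: INS-1E rat cells | Quantity: 8000 cells per well | Medium: Phenol-red-free RPMI with 5% fetal bovine serum | Reagent: Cytokine cocktail of IFN-γ, TNF-α and IL-1β | Doses: One compound concentration, pin transfer | Timing: 48 h co-treatment, 10 min post-lysis read | Technique: Luminescent ATP assay (CellTiter-Glo)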
* marks the source's active call; other numbers are inactive results; ? = inconclusive; · = no result shown.

SMILES	T cruzi intra	A1 apoptosis 2	INS-1E ATP HTS
CCO[C@H]1OC(C(=O)N2CCN(Cc3ccc4c(c3)OCO4)CC2)=C[C@@H](c2ccc3c(c2)OCO3)[C@@H]1CCCO	·	0.2	·
C[C@@H]1CCCCO[C@@H](CN(C)C(=O)CCCN(C)C)[C@@H](C)CN([C@H](C)CO)C(=O)c2cc(NC(=O)Nc3cccc4ccccc34)ccc2O1	1.7	·	3.1
Cc1ccc(S(=O)(=O)Nc2ccc3c(c2)CC(=O)N([C@H](C)CO)C[C@@H](C)[C@H](CN(C)Cc2ccccc2)O3)cc1	66.6*	·	-0.3
C[C@H](CO)N1C[C@H](C)[C@@H](CN(C)Cc2ccc(C(=O)Nc3ccccc3N)cc2)Oc2c(NC(=O)Nc3ccc(F)cc3)cccc2C1=O	52.4	·	-8.8
C[C@@H]1CN([C@@H](C)CO)C(=O)c2cc(NC(=O)CCN3CCOCC3)ccc2O[C@@H]1CN(C)C(=O)Nc1ccc(F)cc1	-6.0	-0.2	1.1
C[C@@H]1CN([C@@H](C)CO)C(=O)c2cccc(NC(=O)c3ccc(-c4nccs4)cc3)c2O[C@H]1CN(C)Cc1ccc(Oc2ccccc2)cc1	61.9*	·	-29.0
C[C@@H]1CCCCO[C@H](CN(C)CC2CCCCC2)[C@H](C)CN([C@H](C)CO)C(=O)c2cc(NC(=O)Nc3ccc4c(c3)OCO4)ccc2O1	·	0.4	·
C[C@@H]1CN([C@H](C)CO)C(=O)Cc2cc(N(C)C)ccc2O[C@@H]1CN(C)C(=O)Nc1ccccc1	-1.5	-1.2	-2.5
C=CCOC(=O)C(=O)/C=C/c1cn(C(C)=O)c2ccccc12	·	1.3	·
Cc1noc(C)c1S(=O)(=O)Nc1ccc2c(c1)CC(=O)N([C@@H](C)CO)C[C@H](C)[C@H](CN(C)Cc1ccccc1)O2	1.6	-0.3	4.8
C[C@H]1CN([C@@H](C)CO)C(=O)c2cc(NS(=O)(=O)c3cn(C)cn3)ccc2O[C@H]1CN(C)Cc1ccc(C(=O)Nc2ccccc2N)cc1	-28.7	-0.1	1.4
Cc1ccc(S(=O)(=O)N(C)C[C@@H]2Oc3ccc(NC(=O)NC4CCCCC4)cc3C(=O)N([C@@H](C)CO)C[C@@H]2C)cc1	11.3	·	2.3
CC(C)NC(=O)Nc1ccc2c(c1)C(=O)N([C@H](C)CO)C[C@@H](C)[C@H](CN(C)C(=O)Nc1cccc3ccccc13)OCCCC[C@H](C)O2	·	0.6	·
C[C@H]1CN([C@@H](C)CO)C(=O)c2cccc(NC(=O)Nc3ccccc3)c2O[C@@H]1CN(C)Cc1ccc(Oc2ccccc2)cc1	33.8	-0.3	-26.6
C[C@H](CO)N1C[C@H](C)[C@H](CN(C)C(=O)Nc2ccc3c(c2)OCO3)Oc2ccc(NC(=O)CCCCCC(=O)Nc3ccccc3N)cc2C1=O	-15.6	0.6	12.3
C[C@H](CO)N1C[C@H](C)[C@H](CN(C)Cc2ccc(Oc3ccccc3)cc2)Oc2c(NC(=O)c3cnccn3)cccc2C1=O	68.8*	-0.5	-29.1
C[C@H](CO)N1C[C@H](C)[C@H](CN(C)Cc2ccc3c(c2)OCO3)Oc2ccc(NC(=O)NC3CCCCC3)cc2C1=O	56.2*	0.2	·
C[C@@H]1CCCCO[C@H](CN(C)Cc2ccncc2)[C@H](C)CN([C@@H](C)CO)C(=O)c2cc(NC(=O)CCC(F)(F)F)ccc2O1	·	-0.1	·
C[C@H](CO)N1C[C@H](C)[C@H](CN(C)S(=O)(=O)c2ccccc2)Oc2ncccc2C1=O	·	-0.9	·
C[C@@H]1CN([C@H](C)CO)C(=O)Cc2cc(NC(=O)Nc3ccc(C(F)(F)F)cc3)ccc2O[C@@H]1CN(C)Cc1ccncc1	64.9*	0.4	2.0
Cc1noc(C)c1S(=O)(=O)Nc1cccc2c1O[C@H](CN(C)Cc1ccc(C(=O)Nc3ccccc3N)cc1)[C@H](C)CN([C@H](C)CO)C2=O	60.1*	·	-13.5
C[C@@H]1CN([C@H](C)CO)C(=O)c2cccc(NC(=O)Nc3ccccc3)c2O[C@H]1CN(C)Cc1ccc(C(=O)O)cc1	-13.9	-0.1	10.1
C[C@@H]1CN([C@@H](C)CO)C(=O)c2cccc(NC(=O)C3CCCCC3)c2O[C@H]1CN(C)Cc1ccc(Oc2ccccc2)cc1	65.6*	·	-94.7
C[C@@H]1CCCCO[C@H](CN(C)Cc2ccc(C(F)(F)F)cc2)[C@@H](C)CN([C@H](C)CO)C(=O)c2cc(NS(=O)(=O)c3ccc(F)cc3)ccc2O1	55.5*	-0.4	-9.7
Cc1ccc(S(=O)(=O)Nc2cccc3c2O[C@@H](CN(C)Cc2ccc(C(=O)Nc4ccccc4N)cc2)[C@@H](C)CN([C@@H](C)CO)C3=O)cc1	64.4*	-0.8	8.0
SMILES	T cruzi intra	A1 apoptosis 2	INS-1E ATP HTS
C[C@H](CO)N1C[C@H](C)[C@H](CN(C)C(=O)Nc2ccc(C(F)(F)F)cc2)Oc2c(NC(=O)Nc3ccc(C(F)(F)F)cc3)cccc2C1=O	78.3*	·	-105.6
C[C@@H]1CN([C@@H](C)CO)C(=O)Cc2cc(NC(=O)Nc3ccccc3)ccc2O[C@@H]1CN(C)Cc1ccc(C(=O)Nc2ccccc2N)cc1	?	·	-14.1
C[C@@H]1CCCCO[C@H](CN(C)Cc2ccc(Cl)c(Cl)c2)[C@H](C)CN([C@@H](C)CO)C(=O)c2cc(NC(=O)Nc3ccc(F)cc3)ccc2O1	·	-1.7	·
C[C@H](CO)N1C[C@H](C)[C@H](CN(C)Cc2ccc(C(=O)Nc3ccccc3N)cc2)Oc2ccc(NS(=O)(=O)c3cccs3)cc2CC1=O	64.1*	0.3	40.3
C[C@@H]1CN([C@H](C)CO)C(=O)Cc2cc(NS(=O)(=O)c3cccs3)ccc2O[C@H]1CN(C)C(=O)NC1CCCCC1	-15.5	0.5	14.2
C[C@H](CO)N1C[C@H](C)[C@H](CN(C)C(=O)NC2CCCCC2)Oc2ncc(C#Cc3ccc(F)cc3)cc2C1=O	33.5	2.4	-19.1
C[C@@H]1CN([C@H](C)CO)C(=O)c2cccc(NC(=O)Nc3cccc4ccccc34)c2O[C@H]1CN(C)C(=O)Nc1ccc(C(F)(F)F)cc1	24.5	0.7	-30.8
C[C@H](CO)N1C[C@H](C)[C@@H](CN(C)CC2CCCCC2)Oc2ccc(NC(=O)c3ccncc3)cc2CC1=O	·	-0.4	·
C[C@@H]1CN([C@H](C)CO)C(=O)Cc2cc(NS(=O)(=O)c3cccs3)ccc2O[C@H]1CN(C)Cc1ccc(C(=O)Nc2ccccc2N)cc1	44.3	·	1.9
Cc1noc(C)c1S(=O)(=O)Nc1ccc2c(c1)CC(=O)N([C@H](C)CO)C[C@H](C)[C@H](CN(C)S(=O)(=O)c1cccs1)O2	2.3	·	-3.2
C[C@H](CO)N1C[C@H](C)[C@H](CN(C)Cc2ccc(-c3ccccc3)cc2)Oc2c(NC(=O)C3CC3)cccc2C1=O	-13.2	1.7	-24.7
C[C@H]1CN([C@@H](C)CO)C(=O)c2cccc(NC(=O)c3ccc(-c4nccs4)cc3)c2O[C@H]1CN(C)Cc1ccc(Cl)c(Cl)c1	61.5*	0.3	-47.0
O=C(O)CCCCCCC(=O)N/N=C/c1cccc(Br)c1	-4.9	1.4	14.3
C[C@@H]1CN([C@@H](C)CO)C(=O)c2cccc(NC(=O)CCCCCC(=O)Nc3ccccc3N)c2O[C@H]1CN(C)S(=O)(=O)c1ccc(F)cc1	-6.2	·	-14.5

Source: PubChem (Broad Institute)
